From ChEMBL document CHEMBL3351834, “Jalapinoside, a macrocyclic bisdesmoside from the resin glycosides of Ipomea purga, as a modulator of multidrug resistance in human cancer cells” (J Nat Prod, 2015)
Values after ≈ are worked out from the molar mass of the structure shown.

How the values were obtained:
MCF7 [1] = experiment: Cytotoxicity against human MCF7 cells assessed as growth inhibition after 72 hrs by SRB assay in presence of vinblastine; format: functional, cell-based; details: MCF7, 72 h
Summary of the method: (§1)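 SRB assay. Log-phase cells, RPMI 1640 + 10% FBS, treated in triplicate with test samples at 0.2−25 μg/mL, 72 h at 37 °C, 5% CO2, static conditions. IC50 (50% inhibition of control growth) read from a semilog plot of concentration (μg/mL) against % growth inhibition. Resistant subline kept in 0.192 μg/mL vinblastine; a vinblastine-free stock also maintained.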

MCF7 [2] = experiment: Reversal of multidrug-resistance in human MCF7 cells in presence of vinblastine assessed as reduction in vinblastine IC50 at 25 ug/ml relative to IC50 vinblastine alone; format: functional
Summary of the method: (§2)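 Modulation by SRB assay. MCF-7 or MCF-7/Vin cells exposed 72 h to vinblastine (0.000 64−10 μg/mL) with or without glycolipid at 25 or 5 μg/mL (water−DMSO 9:1). Vinblastine IC50 taken from a semilog growth-inhibition plot. Reserpine 5 μg/mL as reference modulator. Reversal fold = IC50 of vinblastine alone ÷ IC50 with test compound.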

MCF7 [3] = experiment: Reversal of multidrug-resistance in human MCF7 cells assessed as reduction in vinblastine IC50 at 25 ug/ml relative to IC50 vinblastine alone; format: functional; summary of the method: as §2
MCF7 [4] = experiment: Cytotoxicity against human MCF7 cells assessed as growth inhibition after 72 hrs by SRB assay; format: functional, cell-based; details: MCF7, 72 h; summary of the method: as §1
MCF7 [5] = experiment: Cytotoxicity against vinblastin-sensitive human MCF7 cells assessed as growth inhibition after 72 hrs by SRB assay; format: functional, cell-based; details: MCF7, 72 h; summary of the method: as §1
MCF7 [6] = experiment: Reversal of multidrug-resistance in vinblastin-sensitive human MCF7 cells assessed as reduction in vinblastine IC50 at 25 ug/ml relative to IC50 vinblastine alone; format: functional; summary of the method: as §2

SMILES | IC50 (MCF7 [1]) [µg/mL] | fold change (FC) (MCF7 [2]) | fold change (FC) (MCF7 [3]) | IC50 (MCF7 [4]) [µg/mL] | IC50 (MCF7 [5]) [µg/mL] | fold change (FC) (MCF7 [6])
CCCCCCCCCCCC(=O)O[C@H]1[C@@H](O)[C@@H](C)O[C@@H](O[C@@H]2[C@@H](O[C@@H]3O[C@H](CO)[C@@H](O)[C@H](O)[C@H]3O[C@@H]3O[C@H](C)[C@@H](O)[C@H](OC(=O)[C@@H](C)CC)[C@H]3O)[C@@H](OC(=O)[C@@H](C)CC)[C@H](O[C@H]3[C@@H]4O[C@H]5[C@H](O[C@H](CCC)CCCCCCC[C@H](O[C@@H]6O[C@H](C)[C@@H](O)[C@H](O)[C@H]6O)CC(=O)O[C@H]3[C@H](O)[C@@H](COC(C)=O)O4)O[C@H](C)[C@@H](O)[C@@H]5O)O[C@H]2C)[C@@H]1O | < 0.00064 | >1906.3 | >1593 | < 0.00064 | < 0.00064 | 73.4
COC(=O)[C@H]1[C@H]2C[C@@H]3c4[nH]c5cc(OC)ccc5c4CCN3C[C@H]2C[C@@H](OC(=O)c2cc(OC)c(OC)c(OC)c2)[C@@H]1OC [RESERPINE] | 0.31 |  |  | 0.037 (≈ 0.0608 µM) | 0.003 (≈ 0.00493 µM) | 
CC[C@]1(O)C[C@@H]2CN(CCc3c([nH]c4ccccc34)[C@@](C(=O)OC)(c3cc4c(cc3OC)N(C)[C@H]3[C@@](O)(C(=O)OC)[C@H](OC(C)=O)[C@]5(CC)C=CCN6CC[C@]43[C@@H]65)C2)C1 [VINBLASTINE] | 1.22 |  |  | 1.02 (≈ 1.26 µM) |  | 
